Assay results as given in ChEMBL document CHEMBL4613252 (J Nat Prod, 2020).
Active and inactive are the calls of the source. The rule behind the calls is not given here.

Columns and labels:
MDA-MB-231 = assay: Cytotoxicity against human MDA-MB-231 cells after 72 hrs by CellTiter 96 Aqueous One Solution reagent based assay; assay type: functional, cell-based; settings: MDA-MB-231, 72 h
HT-29 = assay: Cytotoxicity against human HT-29 cells after 72 hrs by CellTiter 96 Aqueous One Solution reagent based assay; assay type: functional, cell-based; settings: HT-29, 72 h
[1] = Inhibition of porcine cortex Na+/K+-ATPase using ATP as substrate after 15 mins by ADP-Glo Reagent based method; parameters: species or system Sus scrofa
Summary of the method: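 Enzyme from porcine cerebral cortex in assay buffer, preincubated with compound in DMSO or DMSO alone; ATP added, 15 min reaction. ADP formed was quantified luminescently: 40 min with ADP-Glo reagent, then 60 min with detection reagent (luciferin/luciferase). Concentration-response over a range of concentrations; IC50 derived; triplicate, three independent experiments.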

NCI-H1299 = assay: Inhibition of glucose transporter in human NCI-H1299 cells assessed as reduction in [3H]2-deoxy-D-glucose uptake at 30 uM preincubated for 15 mins followed by [3H]2-deoxy-D-glucose addition and measured after 40 mins by liquid scintillation counting method; assay type: cell-based
Summary of the method: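 H1299 NSCLC cells (maintained in DMEM, 25 mM glucose, 10% FBS) serum-starved 1.5 h in FBS-free DMEM, then 30 min in glucose-free KRP buffer. Compound at 30 μM final, 15 min; uptake started with 37 MBq/L 2-deoxy-D-[3H]glucose plus 1 mM glucose (final), 40 min. Stopped with PBS, lysate radioactivity counted. Vehicle negative control, WZB117 positive control; n = 3, Student's t-test versus vehicle.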

MDA-MB-435 = assay: Cytotoxicity against human MDA-MB-435 cells after 72 hrs by CellTiter 96 Aqueous One Solution reagent based assay; assay type: functional, cell-based; settings: MDA-MB-435, 72 h
OVCAR-3 = assay: Cytotoxicity against human OVCAR3 cells after 72 hrs by CellTiter 96 Aqueous One Solution reagent based assay; assay type: functional, cell-based; settings: OVCAR-3, 72 h

Row | Compound | IC50 (MDA-MB-231) [µM] | IC50 (HT-29) [µM] | IC50 [1] [µM] | Activity (NCI-H1299) | IC50 (MDA-MB-435) [µM] | IC50 (OVCAR-3) [µM]
1 | C[C@H]1O[C@@H](O[C@H]2[C@@H](O)C[C@H](O[C@H]3[C@@H](O)C[C@H](O[C@H]4CC[C@@]5(C)[C@H](CC[C@@H]6[C@@H]5C[C@@H](O)[C@]5(C)[C@@H](C7=CC(=O)OC7)CC[C@]65O)C4)O[C@@H]3C)O[C@@H]2C)C[C@H](O)[C@@H]1O [DIGOXIN] | 0.31 | 0.28 | 0.23 | inactive | 0.17 | –
2 | CC(=O)O[C@H]1[C@@H](OC(C)=O)C[C@H](O[C@H]2[C@@H](OC(C)=O)C[C@H](O[C@H]3[C@@H](OC(C)=O)C[C@H](O[C@H]4CC[C@@]5(C)[C@H](CC[C@@H]6[C@@H]5C[C@@H](OC(C)=O)[C@]5(C)[C@@H](C7=CC(=O)OC7)CC[C@]65O)C4)O[C@@H]3C)O[C@@H]2C)O[C@@H]1C | > 10 | > 10 | – | – | > 10 | 8.2
3 | C[C@]12[C@H](O)CC3=C(CC[C@@H]4C[C@@H](O)CC[C@]34C)[C@H]1CC[C@@H]2C1=CC(=O)OC1 | > 10 | > 10 | – | – | > 10 | > 10
4 | CC(=O)O[C@H]1[C@@H](OC(C)=O)C[C@H](O[C@H]2[C@@H](O)C[C@H](O[C@H]3[C@@H](O)C[C@H](O[C@H]4CC[C@@]5(C)[C@H](CC[C@@H]6[C@@H]5C[C@@H](OC(C)=O)[C@]5(C)[C@@H](C7=CC(=O)OC7)CC[C@]65O)C4)O[C@@H]3C)O[C@@H]2C)O[C@@H]1C | > 10 | > 10 | – | – | > 10 | 6.2
5 | C[C@H]1O[C@@H](O[C@H]2[C@@H](O)C[C@H](O[C@H]3[C@@H](O)C[C@H](O[C@H]4CC[C@@]5(C)[C@H](CC[C@@H]6[C@@H]5C[C@@H](O)[C@]5(C)[C@H]([C@@H]7CC(=O)O[C@@H]7O)CC[C@]65O)C4)O[C@@H]3C)O[C@@H]2C)C[C@H](O)[C@@H]1O | > 10 | > 10 | 160 | – | > 10 | > 10
6 | C[C@]12CC[C@H](O)C[C@H]1CC[C@@H]1[C@@H]2C[C@@H](O)[C@]2(C)[C@@H](C3=CC(=O)OC3)CC[C@]12O [DIGOXIGENIN] | 3.2 | 3.6 | – | – | 0.9 | 2.4
